Results on three compounds are retold here after publication PMC5152578 (Molecular oncology, 2016).

For assay [1], the system named is lung tissues of MDA-MB-231 xenograft SCID mice. Description: Immunohistochemistry of lung tissues. As to conditions: lung tissue. Format: in vivo, mouse. In short, it runs like this: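 Lungs from the metastasis model were fixed in 10% buffered formalin, paraffin-embedded and cut at 4 μm. Sections stained with H&E and immunostained with rabbit antibodies to VEGF, Ki-67, COX-2 and caspase 3. Staining levels quantified by image analysis and compared with sham and tumor control groups.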

Assay [2] relates to MDA-MB-231 cells. As to the kind of experiment: Boyden chamber migration assay. Format: cell-based, human. As to conditions: 24 h, vs vehicle; for reduction of cell migration, low concentration: DET 2.5 μM, DETD-35 1.25 μM, PTX 2.5 μM. A digest of the protocol:
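Boyden inserts, 6.5 mm diameter, no coating. 5 × 10^4 MDA-MB-231 cells per insert in DMEM with 0.1% FBS. The lower well held 10% FBS chemoattractant with 0.5% DMSO vehicle or test compounds at two concentrations. Incubation 24 h, 37 °C, 5% CO2. Non-migrated cells removed by swab; migrated cells fixed, DAPI-stained (1 μg/mL) and counted in three fields at 20× by fluorescence microscopy. Three independent experiments, mean ± SEM, one-way ANOVA.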

For assay [3], the system named is MDA-MB-231 cells. As to the kind of experiment: Boyden chamber. Particulars: 24 h, Matrigel. In kind it is cell-based, human. In short, it runs like this: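 Filters (8 μm) pre-coated with Matrigel (30 μg per filter) and held 2 h at 37 °C. MDA-MB-231 cells were seeded in the upper chamber at 5 × 10^4 per insert in DMEM with 0.1% FBS. The lower well held 10% FBS chemoattractant plus 0.5% DMSO vehicle or test compounds, two concentrations each. Incubation 24 h, 37 °C, 5% CO2. Cells on the upper surface were scraped off; invaded cells fixed, DAPI-stained (1 μg/mL) and counted in three 20× fields. Three independent experiments, mean ± SEM, one-way ANOVA.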

Assay [4] concerns MDA-MB-231 tumor cells in SCID mice. Description: Lung metastatic animal model of TNBC. Format: in vivo, mouse. Particulars: post-treatment, 5 mg/kg i.p. every three days (21 doses), day 71. In short, it runs like this:
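Seventy female SCID mice, 5 weeks old, randomised into 7 groups. MDA-MB-231 cells (1 × 10^6) injected i.v. on day 0. One group received 10 mg/kg every two days for three doses before cell injection. Tumor and sham controls received 5% DMSO. Mice killed on day 71; lung colonies counted, body weight and organ index recorded; one-way ANOVA.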

In assay [5] the test system is MDA-MB-231 cells. Description: Compound-drug combination assay. In kind it is cell-based, human. Particulars: MTT, 24 h. In short, it runs like this:
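MDA-MB-231 cells seeded at 1.5 × 10^3–5 × 10^3 per well in 96-well plates. Treated 24 h with each agent alone to derive IC40 by MTT. Then treated with the test compound (0–4 μM) combined with paclitaxel (0–100 nM) and read by MTT. Interaction assessed by classic isobologram and the Chou-Talalay method. Combination index plotted against fraction affected: CI <1 synergy, =1 additive, >1 antagonism.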

In assay [6] the test system is MDA-MB-231 cells. As to the kind of experiment: Western blot analysis of protein markers. In kind it is cell-based, human. As to conditions: for PARP (full-length and cleaved) expression: 48-h treatment. A digest of the protocol:
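Total cellular protein from treated MDA-MB-231 cells, quantified by Bradford assay. Resolved on 4%–20% gradient SDS-PAGE and immunoblotted for PARP (full-length and cleaved), PN-1, Slug, vimentin, VEGF, E-cadherin, Snail, ZO-1 and ZEB-1, with actin as loading control. HRP secondary antibodies and enhanced chemiluminescence on film. Bands quantified by densitometry and normalised to actin.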

The test system of assay [7] is MDA-MB-231 cells. Description: Cell cycle analysis by flow cytometry. In kind it is cell-based, human. As to conditions: for apoptotic sub-G1 DNA content / G0/G1 phase DNA content: 48 h at IC50 (DET 14 μM, DETD-35 3.8 μM, PTX 60 μM); for apoptotic sub-G1 DNA content: vehicle 1.3%; for G0/G1 phase DNA content: vehicle 51.5%; for cell-cycle arrest: treatment at IC50, time course. In short, it runs like this:
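MDA-MB-231 cells, 5 × 10^4 per well in 6-well plates, held 24 h in DMEM with 0.5% FBS. Medium then switched to 10% FBS with test compounds for 48 h, or for indicated times. Adherent and floating cells pooled, PBS-washed and fixed in ice-cold 70% ethanol overnight at 4 °C. Stained with 20 μg/mL RNase, Triton X-100 and 20 μg/mL propidium iodide for 30 min, dark, room temperature. Phase fractions (sub-G1, G0/G1, S, G2/M) taken from flow cytometric DNA histograms; three independent experiments.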
For orientation: Flow cytometry measures light scatter and fluorescence of single cells or particles in a stream.

For assay [8], the system named is brain cancer cell line U-87MG. As to the kind of experiment: MTT cell viability assay, U-87MG cells. In kind it is cell-based. As to conditions: read-out: 50% inhibitory concentration (IC50), U-87MG, 24 h. In short, it runs like this:
(§1)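 Normal or cancer cells seeded at 2 × 10^3–1 × 10^4 per well in 96-well plates and allowed to settle overnight. Exposed to test compounds for 24 h, with paclitaxel run in parallel as reference. Growth read by MTT, OD570. Viability (%) = treated OD570 / vehicle OD570 × 100, with 0.5% DMSO vehicle set as 100%. IC50 derived from viability data.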
On the technique in general: Formazan colour is commonly taken as a measure of viable cells.

The subject of assay [9] is MDA-MB-231 (ER−, PR−, HER2−) cells. As to the kind of experiment: MTT cell viability assay, MDA-MB-231 cells. Format: cell-based, human. As to conditions: read-out: 50% inhibitory concentration (IC50), MDA-MB-231, Table 3, 24 h, breast. A digest of the protocol:
as §1

The subject of another assay is B16–F10 cells (skin). Description: MTT cell viability assay, B16–F10 cells. Format: cell-based. Particulars: read-out: 50% inhibitory concentration (IC50), B16–F10 (mouse), 24 h. In short, it runs like this:
as §1

Assay [10] relates to colon cancer cell line HCT-116. Description: MTT cell viability assay, HCT-116 cells. Format: cell-based. As to conditions: read-out: 50% inhibitory concentration (IC50), HCT-116, 24 h. In short, it runs like this: as §1
Assay [11] deals with neuroepithelioma line SK-N-MC. As to the kind of experiment: MTT cell viability assay, SK-N-MC cells. Format: cell-based. As to conditions: read-out: 50% inhibitory concentration (IC50), SK-N-MC, 24 h. In short, it runs like this: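 Cells (2 × 10^3–1 × 10^4 per well) seeded overnight in 96-well plates, then exposed to test compound for 24 h. Growth read by MTT colorimetric assay at OD570. Viability expressed as treated OD570 over vehicle (0.5% DMSO) OD570 × 100, with vehicle set to 100% viable. IC50 taken as the concentration giving 50% inhibition of viability.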

Assay [12] concerns kidney cancer cell line A498. Description: MTT cell viability assay, A498 cells. In kind it is cell-based. Particulars: read-out: 50% inhibitory concentration (IC50), A498, 24 h. A digest of the protocol: as §1
The subject of another assay is lymphoma line U937. As to the kind of experiment: MTT cell viability assay, U937 cells. Format: cell-based. As to conditions: read-out: 50% inhibitory concentration (IC50), U937, 24 h. A digest of the protocol: as §1
The subject of assay [13] is TS/A (ER+, HER2−) murine mammary cancer cell line. As to the kind of experiment: MTT cell viability assay, TS/A cells. Format: cell-based. As to conditions: read-out: 50% inhibitory concentration (IC50), TS/A (mouse), Table 3, 24 h, breast. In short, it runs like this: as §1
The next assay relates to PC3 cells (prostate). Description: MTT cell viability assay, PC3 cells. In kind it is cell-based. Particulars: read-out: 50% inhibitory concentration (IC50), PC3, 24 h. In short, it runs like this: as §1
The subject of assay [14] is lung cancer cell line PC6. Description: MTT cell viability assay, PC6 cells. Format: cell-based. Particulars: read-out: 50% inhibitory concentration (IC50), PC6, 24 h. In short, it runs like this:
as §1

Assay [15] concerns uterus cancer cell line NES-SA. Description: MTT cell viability assay, NES-SA cells. Format: cell-based. Particulars: read-out: 50% inhibitory concentration (IC50), NES-SA, 24 h. A digest of the protocol:
as §1

Assay [16] concerns stomach cancer cell line KATO III. As to the kind of experiment: MTT cell viability assay, KATO III cells. Format: cell-based. As to conditions: read-out: 50% inhibitory concentration (IC50), KATO III, 24 h. A digest of the protocol:
as §1

The mark [17] stands for this setting: DET 4 μM, DETD-35 2.5 μM, PTX 4 μM.

`CC(=O)O[C@H]1C(=O)[C@@]2(C)[C@H]([C@H](OC(=O)c3ccccc3)[C@]3(O)C[C@H](OC(=O)[C@H](O)[C@@H](NC(=O)c4ccccc4)c4ccccc4)C(C)=C1C3(C)C)[C@]1(OC(C)=O)CO[C@@H]1C[C@@H]2O` [PTX, paclitaxel]: the “expression of apoptotic marker caspase 3” value in assay [1] is listed as “increased expression”. In addition, the “reduction of cell migration, low concentration” value in the assay on MDA-MB-231 cells [2] worked out at 87%. Besides, the “reduction of cell migration, high concentration” value in the assay on MDA-MB-231 cells [2] (setting [17]) is listed as 88%. Also, the “inhibition of cell invasion, low concentration” value in the assay with MDA-MB-231 cells [3] (DET 2.5 μM, DETD-35 1.25 μM, PTX 2.5 μM) was 85%. For the same compound, in the assay with MDA-MB-231 cells [3] (setting [17]), the “inhibition of cell invasion, high concentration” value stood at 90%. Further, in [4], the “reduction of lung tumor foci” value is recorded as 62%. The “IC40 on MDA-MB-231 cells” value in the assay on MDA-MB-231 cells [5] was 23.8 nM. Moreover, in the assay on MDA-MB-231 cells [6], the “expressions of VEGF and protease nexin-1 (PN-1)” value is “downregulated”; the vimentin expression entry is listed as “time-dependently downregulated”; the “PARP (full-length and cleaved) expression” value is on record as “reduced the expression of full-length PARP”. Also, in the assay with MDA-MB-231 cells [7], the “apoptotic sub-G1 DNA content” value stood at 66.8%, the “G0/G1 phase DNA content” value worked out at 11.2% and the cell-cycle arrest result is on record as “typical time-dependent G2/M arrest”.

`C=C(C)C(=O)O[C@H]1CC2=C[C@@H](C/C(C)=C/[C@H]3OC(=O)C(=C)[C@H]13)OC2=O` [compound 1, deoxyelephantopin, reference compound]: the IC50 turned out to be 1000 nM in [8]; 14000 nM in assay [9]; 6000 nM with B16–F10 cells (skin); 280 nM in assay [10]; 510 nM in assay [11]; 2820 nM in assay [12]. The IC50 with lymphoma line U937 was determined as 480 nM; in assay [13], 2600 nM; in the assay with PC3 cells (prostate), 12800 nM; in [14], 400 nM; in assay [15] it was 900 nM; in assay [16], 1470 nM. The “reduction of cell migration, low concentration” value in the assay with MDA-MB-231 cells [2] amounted to 16%. The “expressions of VEGF and protease nexin-1 (PN-1)” value with MDA-MB-231 cells [6] is “downregulated”. In addition, the vimentin expression result in the assay with MDA-MB-231 cells [6] is “did not regulate”. Moreover, the “PARP (full-length and cleaved) expression” value in the assay with MDA-MB-231 cells [6] is on record as “induced significant cleavage in PARP”. Besides, the ZEB-1 expression level in the assay on MDA-MB-231 cells [6] (at 48 h) amounted to 49%. Further, the “apoptotic sub-G1 DNA content” value in the assay with MDA-MB-231 cells [7] turned out to be 19.3%. For the same compound, the “G0/G1 phase DNA content” value in the assay with MDA-MB-231 cells [7] was found to be 36.2%. In the assay with MDA-MB-231 cells [7], the cell-cycle arrest result is recorded as “did not show any cell-cycle arrest at specific stages”.

Regarding Cinnamate [compound 28], the IC50 in [8] stood at 350 nM; in assay [9], 4000 nM; in the assay with B16–F10 cells (skin), 3900 nM; in assay [10], 110 nM; in [11], 320 nM; in [12], 1110 nM. Further, the IC50 with lymphoma line U937 is 180 nM; in [13], 1800 nM; with PC3 cells (prostate), 4500 nM; in [14], 170 nM; in assay [15], 420 nM; in assay [16], 420 nM.
